Measurements from ChEMBL document CHEMBL2331500, “Bioactive flavaglines and other constituents isolated from Aglaia perviridis” (J Nat Prod, 2013).

What was measured:
[1] = target: Transcription factor p65 (Homo sapiens) (UniProt Q04206); test: Inhibition of NF-kappaB p65 (unknown origin) by ELISA
HT-29 = test: Cytotoxicity against human HT-29 cells; type: functional; settings: read-out: ED50 (the source's name)
Method in brief: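 HT-29 human colon cancer cells, run by a previously described protocol on all isolates. Growth inhibition was reported as ED50, and a positive control compound was run alongside.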

[2] = Cytotoxicity against human CCD-112CoN cells; type: cell-based; settings: read-out: ED50 (the source's name)

Transcription factor p65 (Homo sapiens), sequence (Q04206 whole entry): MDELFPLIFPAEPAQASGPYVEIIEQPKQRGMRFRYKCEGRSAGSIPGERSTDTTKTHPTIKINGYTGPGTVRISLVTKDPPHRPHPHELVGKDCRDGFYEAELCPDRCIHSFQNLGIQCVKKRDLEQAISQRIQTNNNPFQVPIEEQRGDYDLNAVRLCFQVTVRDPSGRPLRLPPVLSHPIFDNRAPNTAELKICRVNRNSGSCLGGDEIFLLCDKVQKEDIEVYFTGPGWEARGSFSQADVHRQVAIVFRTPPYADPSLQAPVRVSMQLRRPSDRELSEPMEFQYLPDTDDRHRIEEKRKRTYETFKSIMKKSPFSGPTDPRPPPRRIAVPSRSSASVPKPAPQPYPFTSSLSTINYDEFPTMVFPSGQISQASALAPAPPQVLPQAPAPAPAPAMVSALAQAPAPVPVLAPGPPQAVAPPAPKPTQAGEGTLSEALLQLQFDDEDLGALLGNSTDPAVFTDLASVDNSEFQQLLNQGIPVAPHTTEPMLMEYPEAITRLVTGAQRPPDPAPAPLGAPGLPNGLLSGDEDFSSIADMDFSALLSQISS

Structure (SMILES)	ED50 [1] [µM]	EC50 (HT-29; Homo sapiens, HT-29) [µM]	CC50 [2] [µM]	EC50 (HT-29) [µM]
CC(C)=CC(=O)[C@@H](O)[C@@H](C)[C@H]1CC[C@@]2(C)[C@@H]3CC[C@H]4C(C)(C)[C@@H](O)CC[C@@]45C[C@@]35CC[C@]12C [PERVIRIDISINOL A]	> 20	> 10	–	–
CC1=CC(O)N(CCCCNC(=O)/C=C/c2ccccc2)C1=O (configuration not stated) [GIGANTAMIDE A]	> 20	> 10	–	–
CC(=O)O[C@H]1C(=O)[C@@]2(C)[C@H]([C@H](OC(=O)c3ccccc3)[C@]3(O)C[C@H](OC(=O)[C@H](O)[C@@H](NC(=O)c4ccccc4)c4ccccc4)C(C)=C1C3(C)C)[C@]1(OC(C)=O)CO[C@@H]1C[C@@H]2O [PACLITAXEL]	–	0.001	23	–
COC(=O)[C@H]1[C@@H](O)[C@@]2(OC)c3c(OC)cc(OC)cc3O[C@@]2(c2ccc3c(c2)OCO3)[C@@H]1c1ccccc1	> 20	4.7	> 50	–
COc1cc(OC)c2c(c1)O[C@@]1(c3ccc4c(c3)OCO4)[C@H](c3ccccc3)C[C@@H](O)[C@@]21O	0.33	0.0067	> 50	–
CC1(C)[C@H](O)CC[C@]2(C)[C@H]3CC[C@@H]4[C@@H]([C@]5(C)CCC(=O)O5)CC[C@@]4(C)[C@]3(C)CC[C@@H]12 [CABRALEAHYDROXYLACTONE]	> 20	> 10	–	–
COc1cc2ccc(=O)oc2cc1O [SCOPOLETIN]	> 20	> 10	–	–
COc1ccc([C@@]23Oc4cc(OC)cc(OC)c4[C@]2(OC)[C@H](O)C[C@H]3c2ccccc2)cc1	> 20	> 10	–	–
COC(=O)[C@H]1[C@@H](OC=O)[C@@]2(O)c3c(OC)cc(OC)cc3O[C@@]2(c2ccc3c(c2)OCO3)[C@@H]1c1ccccc1	–	0.056	> 50	–
COc1ccc([C@@]23Oc4cc(OC)cc(OC)c4[C@]2(O)[C@H](O)[C@H](C(=O)N(C)C)[C@H]3c2ccccc2)cc1 [ROCAGLAMIDE]	–	0.005	> 50	–
C=C(CC[C@@H](CO)[C@H]1CC[C@@]2(C)[C@@H]3CC[C@H]4C(C)(C)[C@@H](O)CC[C@@]45C[C@@]35CC[C@]12C)C(C)C	> 20	> 10	–	–
COC(=O)[C@H]1[C@@H](O)[C@@]2(O)c3c(OC)cc(OC)cc3O[C@@]2(c2ccc3c(c2)OCO3)[C@@H]1c1ccccc1	3.54	0.002	> 50	–
COc1ccc([C@]23Oc4cc(OC)cc(OC)c4[C@](O)(C2O)[C@@H](c2ccccc2)[C@@H]3C(=O)NCCCCNC(=O)/C(C)=C/CO)cc1 (stereo in doubt; 2) [listing 1 of 2 here]	–	–	> 50	0.46
CC(C)=C[C@H]1OC[C@@H]([C@H]2CC[C@@]3(C)[C@@H]4CC[C@H]5C(C)(C)[C@@H](O)CC[C@@]56C[C@@]46CC[C@]23C)[C@@H]1O [PERVIRIDISINOL B]	> 20	> 10	–	–
COc1ccc([C@]23Oc4cc(OC)cc(OC)c4[C@](O)(C2O)[C@@H](c2ccccc2)[C@@H]3C(=O)NCCCCNC(=O)/C(C)=C/CO)cc1 (stereo in doubt; 1) [listing 1 of 2 here]	> 20	–	–	–
CC(C)=C[C@H](O)[C@@H](O)[C@@H](CO)[C@H]1CC[C@@]2(C)[C@@H]3CC[C@H]4C(C)(C)[C@@H](O)CC[C@@]45C[C@@]35CC[C@]12C [ARGENTEANOL]	> 20	> 10	–	–
COC(=O)[C@H]1[C@@H](O)[C@@]2(OC)c3c(OC)cc(OC)cc3O[C@@]2(c2ccc(OC)cc2)[C@@H]1c1ccccc1	> 20	4.9	> 50	–
COc1ccc([C@]23Oc4cc(OC)cc(OC)c4[C@](O)(C2O)[C@@H](c2ccccc2)[C@@H]3C(=O)NCCCCNC(=O)/C(C)=C/CO)cc1 (stereo in doubt; 1) [listing 2 of 2 here]	–	–	–	> 10
COc1ccc([C@@]23Oc4cc(OC)cc(OC)c4[C@]2(O)[C@H](O)C[C@H]3c2ccccc2)cc1 [ROCAGLAOL]	0.005	0.0007	> 50	–
COc1cc(OC)c2c(c1)O[C@@]1(c3ccc4c(c3)OCO4)[C@H](c3ccccc3)C[C@@H](O)[C@@]21OC	> 20	0.96	> 50	–
CC1=CC(=O)CC(C)(C)[C@H]1CC[C@H](O)CO	> 20	> 10	–	–
COC(=O)[C@H]1[C@@H](O)[C@@]2(O)c3c(OC)cc(OC)cc3O[C@@]2(c2ccc(OC)cc2)[C@@H]1c1ccccc1 [AGLAFOLIN]	> 20	0.012	> 50	–
COc1ccc([C@@]23Oc4cc(OC)cc(OC)c4[C@]2(O)[C@H](O)[C@H](C(N)=O)[C@H]3c2ccccc2)cc1 [DIDESMETHYLROCAGLAMIDE]	> 20	0.021	> 50	–
COC(=O)[C@H]1[C@@H](OC=O)[C@@]2(O)c3c(OC)cc(OC)cc3O[C@@]2(c2ccc(OC)cc2)[C@@H]1c1ccccc1	> 20	0.019	> 50	–
COc1ccc(-c2oc3cc(OC)cc(OC)c3c(=O)c2O)cc1	> 20	> 10	–	–
COc1ccc([C@]23Oc4cc(OC)cc(OC)c4[C@](O)(C2O)[C@@H](c2ccccc2)[C@@H]3C(=O)NCCCCNC(=O)/C(C)=C/CO)cc1 (stereo in doubt; 2) [listing 2 of 2 here]	2.4	–	–	–
CC(C)[C@H]1CC[C@]2(C)C(=O)CCC(C=O)=C[C@H]12	0.005	> 20	–	–
C=C(CC[C@@H](CO)[C@H]1CC[C@@]2(C)[C@@H]3CC[C@H]4[C@H](C)[C@@H](O)CC[C@@]45C[C@@]35CC[C@]12C)C(C)C [PERVIRIDISINOL C]	> 20	> 10	–	–
